Data on 3 compounds can be found in ChEMBL document CHEMBL4699441, “Identification and Preclinical Evaluation of the Bicyclic Pyrimidine γ-Secretase Modulator BMS-932481” (ACS Med Chem Lett, 2019).

pIC50: −log10 of the molar value. Activity calls are given as the source filed them. The rule behind the calls is not given here.

Series [1] can be described thus: Ratio of drug level in brain to plasma in triple transgenic LaFerla mouse at 30 mg/kg, po measured after 3 hrs. It is filed as ADME, organism-based.
Series [2] in a line: Reduction in amyloid beta (1 to 42) secretion in brain in triple transgenic LaFerla mouse at 30 mg/kg, po measured after 3 hrs relative to control. The series is classed as functional. The method, boiled down:
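Triple transgenic LaFerla mice (APP Swedish, MAPT P301L, PSEN1 M146V) given 30 mg/kg po; brain Aβ1-42 measured 3 h postdose; n = 3.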

Series [3] is described as follows: Inhibition of amyloid beta (1 to 42) secretion in human H4 cells overexpressing APP incubated for overnight by HTRF analysis. It is filed as functional, cell-based. A general note: TR-FRET usually uses a lanthanide donor and a delayed reading to cut background.
The nature of series [4]: Oral bioavailability in Sprague-Dawley rat incubated for 24 hrs by LC-MS/MS analysis. The series is classed as ADME, organism-based. To be noted: in vivo.
Series [5] is described as follows: Oral bioavailability in Beagle dog incubated for 24 hrs by LC-MS/MS analysis. The settings on record: in vivo. The series is classed as ADME, organism-based, Canis lupus familiaris.
Series [6] deals with Homo sapiens. Kind of series: Antialzheimer activity in human assessed as reduction in amyloid beta (1 to 42) AUC at 1.3 mg/kg qd relative to control. More on the design: scale not given: the % may be the effect or the level left.
Series [7] in a line: Plasma concentration in triple transgenic LaFerla mouse at 30 mg/kg, po measured after 3 hrs. The series is classed as ADME, organism-based.
Series [8] can be described thus: Plasma concentration in Harlan Sprague-Dawley rat at 10 mg/kg, po measured after 3 hrs. It is filed as ADME, organism-based.
Series [9] can be described thus: Reduction in amyloid beta (1 to 42) secretion in brain in Harlan Sprague-Dawley rat at 10 mg/kg, po measured after 3 hrs relative to control. The series is classed as functional. A digest of the protocol:
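Sprague–Dawley rats dosed 10 mg/kg po; brain Aβ1-42 measured 3 h postdose; n = 5.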

The nature of series [10]: Cardiotoxicity in rabbit assessed as NOAEL by telemetric analysis. The series is classed as toxicity, Oryctolagus cuniculus.
The target of series [11] is T1, Solute carrier organic anion transporter family member 1B1 (Homo sapiens, UniProt Q9Y6L6).
T1 sequence (Q9Y6L6 whole entry): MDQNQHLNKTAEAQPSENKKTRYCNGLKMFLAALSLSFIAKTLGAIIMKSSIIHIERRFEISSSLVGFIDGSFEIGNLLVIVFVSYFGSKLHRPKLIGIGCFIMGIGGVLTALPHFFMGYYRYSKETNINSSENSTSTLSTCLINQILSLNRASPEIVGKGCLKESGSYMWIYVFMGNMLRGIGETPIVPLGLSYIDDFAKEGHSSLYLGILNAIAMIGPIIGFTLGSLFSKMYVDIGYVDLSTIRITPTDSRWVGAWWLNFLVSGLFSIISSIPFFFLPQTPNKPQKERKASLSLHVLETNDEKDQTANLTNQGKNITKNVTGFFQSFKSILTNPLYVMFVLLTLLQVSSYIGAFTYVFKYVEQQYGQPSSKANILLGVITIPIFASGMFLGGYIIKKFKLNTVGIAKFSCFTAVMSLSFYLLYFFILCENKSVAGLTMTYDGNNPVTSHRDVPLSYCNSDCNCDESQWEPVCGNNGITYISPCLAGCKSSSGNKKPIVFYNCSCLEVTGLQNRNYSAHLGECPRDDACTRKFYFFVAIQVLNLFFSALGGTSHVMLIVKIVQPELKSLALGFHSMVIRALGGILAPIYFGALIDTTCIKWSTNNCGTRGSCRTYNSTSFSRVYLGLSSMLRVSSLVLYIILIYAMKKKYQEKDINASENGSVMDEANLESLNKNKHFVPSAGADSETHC
Nature of the series: Inhibition of OATP1B1 (unknown origin). It is filed as ADME.

The nature of series [12]: Oral bioavailability in cynomolgus monkey incubated for 24 hrs by LC-MS/MS analysis. The series is classed as ADME, organism-based, Macaca fascicularis. To be noted: in vivo.
For the next series, the species on record is Rattus norvegicus. Nature of the series: Antialzheimer activity in Harlan Sprague-Dawley rat brain assessed as reduction in amyloid beta (1 to 42) AUC relative to control. Further details: scale not given: the % may be the effect or the level left. The series is classed as functional.
Series [13] in a line: Toxicity in rat assessed as increase in unconjugated bilirubin in plasma at 10 to 100 mg/kg, po administered for 4 days. It is filed as organism-based. To be noted: in vivo, 96 h, dose 10-100 mg/kg, time 4 day. The method, boiled down: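 Rats dosed orally at 10, 30 and 100 mg/kg for 4 days; plasma inspected and unconjugated bilirubin assessed.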
The subject of series [14] is Homo sapiens. Kind of series: Antialzheimer activity in human assessed as reduction in amyloid beta (1 to 42) AUC at 1.3 mg/kg qd relative to control. Further details: scale not given: the % may be the effect or the level left. The source holds these as a separate data set.
A short description of series [15]: AUC (0 to 24 hrs) in Harlan Sprague-Dawley rat incubated for 24 hrs by LC-MS/MS analysis. More on the design: time 24 hrs. It is filed as ADME. The settings on record: in vivo.
Series [16] is described as follows: Toxicity in rat assessed as hepatocellular necrosis at 10 to 100 mg/kg, po administered for 4 days by histological assay. It is filed as organism-based. To be noted: in vivo, 96 h, dose 10-100 mg/kg, time 4 day.
Series [17] can be described thus: Fraction unbound in human plasma measured after 24 hrs by LC-MS/MS analysis. It is filed as ADME, cell-free.
Series [18] has as its target Voltage-gated inwardly rectifying potassium channel KCNH2 (Homo sapiens, UniProt Q12809). Nature of the series: Inhibition of human ERG by patch clamp method.
Series [19] has as its target T2, UDP-glucuronosyltransferase 1A1 (Homo sapiens, UniProt P22309).
T2 sequence (P22309 whole entry): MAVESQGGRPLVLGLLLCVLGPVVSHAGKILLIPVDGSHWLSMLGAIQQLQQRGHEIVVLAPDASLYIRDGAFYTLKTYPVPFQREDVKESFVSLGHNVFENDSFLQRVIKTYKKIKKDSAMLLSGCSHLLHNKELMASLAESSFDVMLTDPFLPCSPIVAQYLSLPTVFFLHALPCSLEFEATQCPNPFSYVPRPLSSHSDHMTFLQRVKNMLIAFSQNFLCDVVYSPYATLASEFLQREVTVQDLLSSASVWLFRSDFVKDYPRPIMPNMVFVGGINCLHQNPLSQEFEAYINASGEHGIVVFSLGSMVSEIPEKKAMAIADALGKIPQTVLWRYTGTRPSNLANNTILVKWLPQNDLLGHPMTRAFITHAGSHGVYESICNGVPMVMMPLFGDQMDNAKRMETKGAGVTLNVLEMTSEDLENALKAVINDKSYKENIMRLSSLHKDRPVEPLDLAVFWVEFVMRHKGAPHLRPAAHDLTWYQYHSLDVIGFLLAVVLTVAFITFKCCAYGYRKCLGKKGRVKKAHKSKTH
Kind of series: Inhibition of human UGT1A1. It is filed as ADME.

Series [20] in a line: Octanol/water partition coefficient, logD of the compound at pH 6.5 by shake flask method. The series is classed as physicochemical. The method, boiled down: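 Octanol/water partitioning by shake flask at pH 6.5.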
A short description of series [21]: Stability in human liver microsomes assessed as remaining compound measured after 10 mins by LC-MS/MS analysis. To be noted: read-out: Stabilty. It is filed as ADME, Microsome. A digest of the protocol: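 High-throughput microsomal stability: 3 μM substrate, 1 mg/mL microsomal protein, 100 mM sodium phosphate pH 7.4, 37 °C; quenched at 10 min, LC–MS/MS, percent parent remaining reported.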
(In general: Liver microsomes are vesicles of endoplasmic reticulum, rich in cytochrome P450 enzymes.)

Series [22] is described as follows: Suppression of total amyloid beta secretion in human H4 cells overexpressing APP incubated for overnight by Western blot analysis. The series is classed as ADME, cell-based. (In western blotting, separated proteins are transferred to a membrane and probed.)
Series [23] deals with H4. Nature of the series: Induction of amyloid beta (1 to 38) secretion in human H4 cells overexpressing APP incubated for overnight by Western blot analysis. It is filed as functional, cell-based.
The subject of series [24] is H4. Nature of the series: Induction of amyloid beta (1 to 37) secretion in human H4 cells overexpressing APP incubated for overnight by Western blot analysis. The series is classed as functional, cell-based.

Voltage-gated inwardly rectifying potassium channel KCNH2, sequence (Q12809 whole entry): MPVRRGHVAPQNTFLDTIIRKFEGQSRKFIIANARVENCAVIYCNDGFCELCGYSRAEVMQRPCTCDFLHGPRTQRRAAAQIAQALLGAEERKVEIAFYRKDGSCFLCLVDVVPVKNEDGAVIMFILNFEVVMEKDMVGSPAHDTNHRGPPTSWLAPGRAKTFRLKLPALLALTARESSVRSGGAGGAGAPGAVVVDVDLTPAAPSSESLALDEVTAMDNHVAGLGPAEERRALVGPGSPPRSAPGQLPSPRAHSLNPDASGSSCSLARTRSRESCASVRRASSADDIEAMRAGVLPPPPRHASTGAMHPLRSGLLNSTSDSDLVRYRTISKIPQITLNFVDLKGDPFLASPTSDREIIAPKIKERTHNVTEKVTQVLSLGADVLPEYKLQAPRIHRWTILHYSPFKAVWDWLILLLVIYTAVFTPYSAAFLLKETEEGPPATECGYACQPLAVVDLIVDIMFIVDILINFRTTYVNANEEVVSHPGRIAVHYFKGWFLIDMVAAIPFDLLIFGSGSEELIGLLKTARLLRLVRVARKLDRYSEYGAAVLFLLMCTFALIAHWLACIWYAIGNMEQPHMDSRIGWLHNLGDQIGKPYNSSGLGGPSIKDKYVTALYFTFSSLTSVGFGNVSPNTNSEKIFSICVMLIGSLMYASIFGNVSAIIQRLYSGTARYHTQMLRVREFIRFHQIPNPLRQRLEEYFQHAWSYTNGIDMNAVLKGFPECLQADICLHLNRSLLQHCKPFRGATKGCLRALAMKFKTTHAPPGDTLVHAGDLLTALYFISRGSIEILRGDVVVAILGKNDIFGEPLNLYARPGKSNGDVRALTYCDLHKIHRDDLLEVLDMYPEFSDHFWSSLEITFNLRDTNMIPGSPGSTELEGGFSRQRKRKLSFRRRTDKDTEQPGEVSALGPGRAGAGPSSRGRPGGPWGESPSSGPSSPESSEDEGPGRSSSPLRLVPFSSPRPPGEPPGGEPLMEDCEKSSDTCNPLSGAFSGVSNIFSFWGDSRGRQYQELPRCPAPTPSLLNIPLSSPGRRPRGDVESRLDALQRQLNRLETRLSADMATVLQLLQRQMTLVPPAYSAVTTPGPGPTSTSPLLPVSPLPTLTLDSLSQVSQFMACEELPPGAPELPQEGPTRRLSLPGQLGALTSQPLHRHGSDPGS

The term inhibition in vivo denotes the percentage by which the read-out fell short of the control. Usually pIC50 stands for the negative decadic logarithm of the IC50, by convention in mol/L. As for `CNc1nc(Cc2ccccc2)nc(Nc2ccc(-n3cnc(C)c3)c(OC)c2)n1`, the BPR in [1] was 0.47. This compound also returned an inhibition in vivo at 30 mg/kg in [2] of 32%. Also, in series [3], the pIC50 is 7.51.

Broadly, the bioavailability is the share of a dose that reaches the circulation, judged against a reference dose that is usually intravenous. As usually defined, the NOAEL is the highest dose or exposure tested at which no adverse effect was seen. Broadly, the AUC(0-t) is exposure summed from dosing to a finite time, without extrapolation to infinity. The term logD denotes the decadic logarithm of the distribution of all forms, ionised or not, between an organic phase and buffer at a given pH. In series [4], `CNc1nc(Nc2ccc(-n3cnc(Cl)c3)c(OC)c2)nc2c1CC[C@H]2c1ccccc1` gave an F of 49%. The figures for the bioavailability in [5] and in [12] were 64% and 44%, respectively. For the same compound, the Activity was 25% in the series with Homo sapiens [6]; 25% in the series listed under Rattus norvegicus; “Toxic” in series [13]; 25% with Homo sapiens [14]; “Toxic” in series [16]. The concentration at 3 h turned out to be 2100 nM in [7] and 1700 nM in series [8]. The inhibition in vivo at 10 mg/kg in [9] stood at 59%. Besides, the NOAEL in series [10] came to 15 µM. Further, at 30 mg/kg the inhibition in vivo in series [2] was 86%. The pIC50 in series [11] is 6.16; in [3] it was 8.70; in series [18], 6.70; in [19], 5.85. The AUC(0-t) at 24 h in series [15] is 7.6 µM·h. In addition, the Fu in series [17] came to 0.1%. In addition, in series [20], the log distribution coefficient (logD) is listed as 4.42. In addition, the remaining at 10 min in series [21] came out at 96%.

As to `CNc1nc(Nc2ccc(-n3cncn3)c(OC)c2)nc(-c2ccccc2)n1`, the Activity entry in [22] was “Non-Toxic”. The outcome with H4 [23] and in the series with H4 [24] was Active. In series [3], this compound gave a pIC50 of 6.92.
